Calls of active or inactive are those of the source. The calls are words filed in the database; no cut-off is given here.
Legend:
[1] = tested on: Cellular tumor antigen p53 (Homo sapiens), P04637 [Y220C]; experiment: Activation of p53 Y220C mutant in human NUGC3 cells assessed as change in F0X03 mRNA level at 60 uM after 18 hrs by RT-PCR method relative to control; format: cell-based
In short: (§1)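 p53 signalling qPCR array covering 84 genes. Cells were exposed for 18 h, with 0.5% DMSO in both compound and control samples. Total RNA was extracted and purified. Fold-changes were calculated by ΔΔCt using β2-microglobulin (B2M) as the housekeeping gene. Two independent biological replicates were run per cell line.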

[2] = tested on: Cellular tumor antigen p53 (Homo sapiens), P04637 [Y220C]; experiment: Activation of p53 Y220C mutant in human NUGC3 cells assessed as change in EI24 mRNA level at 60 uM after 18 hrs by RT-PCR method relative to control; format: cell-based; in short: as §1
[3] = tested on: Cellular tumor antigen p53 (Homo sapiens), P04637 [Y220C]; experiment: Activation of p53 Y220C mutant in human NUGC3 cells assessed as change in CDC25C mRNA level at 60 uM after 18 hrs by RT-PCR method relative to control; format: cell-based; in short: as §1
[4] = tested on: Cellular tumor antigen p53 (Homo sapiens), P04637 [Y220C]; experiment: Activation of p53 Y220C mutant in human NUGC3 cells assessed as change in GML mRNA level at 60 uM after 18 hrs by RT-PCR method relative to control; format: cell-based; in short: as §1
[5] = tested on: Cellular tumor antigen p53 (Homo sapiens), P04637 [Y220C]; experiment: Activation of p53 Y220C mutant in human NUGC3 cells assessed as change in RB1 mRNA level at 60 uM after 18 hrs by RT-PCR method relative to control; format: cell-based
In short: (§2)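 p53 signalling qPCR array covering 84 p53 pathway genes. Cells were exposed for 18 h, and compound and control wells both held 0.5% DMSO. Total RNA was extracted and purified. Fold-changes were calculated by the ΔΔCt method against the untreated sample, with β2-microglobulin (B2M) as the housekeeping gene. Each cell line was run in two independent biological replicates.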

[6] = tested on: Cellular tumor antigen p53 (Homo sapiens), P04637 [Y220C]; experiment: Activation of p53 Y220C mutant in human NUGC3 cells assessed as change in BCL2 mRNA level at 60 uM after 18 hrs by RT-PCR method relative to control; format: cell-based; in short: as §1
[7] = tested on: Cellular tumor antigen p53 (Homo sapiens), P04637 [Y220C]; experiment: Activation of p53 Y220C mutant in human NUGC3 cells assessed as change in BID mRNA level at 60 uM after 18 hrs by RT-PCR method relative to control; format: cell-based; in short: as §1
[8] = tested on: Cellular tumor antigen p53 (Homo sapiens), P04637 [Y220C]; experiment: Activation of p53 Y220C mutant in human NUGC3 cells assessed as change in CASP2 mRNA level at 60 uM after 18 hrs by RT-PCR method relative to control; format: cell-based; in short: as §1
[9] = tested on: Cellular tumor antigen p53 (Homo sapiens), P04637 [Y220C]; experiment: Activation of p53 Y220C mutant in human NUGC3 cells assessed as change in PIDD1 mRNA level at 60 uM after 18 hrs by RT-PCR method relative to control; format: cell-based; in short: as §2
[10] = tested on: Cellular tumor antigen p53 (Homo sapiens), P04637 [Y220C]; experiment: Activation of p53 Y220C mutant in human NUGC3 cells assessed as change in PRC1 mRNA level at 60 uM after 18 hrs by RT-PCR method relative to control; format: cell-based; in short: as §2
[11] = tested on: Cellular tumor antigen p53 (Homo sapiens), P04637 [Y220C]; experiment: Activation of p53 Y220C mutant in human NUGC3 cells assessed as change in IL6 mRNA level at 60 uM after 18 hrs by RT-PCR method relative to control; format: cell-based; in short: as §2
[12] = tested on: Cellular tumor antigen p53 (Homo sapiens), P04637 [Y220C]; experiment: Activation of p53 Y220C mutant in human NUGC3 cells assessed as change in PTEN mRNA level at 60 uM after 18 hrs by RT-PCR method relative to control; format: cell-based; in short: as §2
[13] = tested on: Cellular tumor antigen p53 (Homo sapiens), P04637 [Y220C]; experiment: Activation of p53 Y220C mutant in human NUGC3 cells assessed as change in BRCA2 mRNA level at 60 uM after 18 hrs by RT-PCR method relative to control; format: cell-based; in short: as §1
[14] = tested on: Cellular tumor antigen p53 (Homo sapiens), P04637 [Y220C]; experiment: Activation of p53 Y220C mutant in human NUGC3 cells assessed as change in EGR1 mRNA level at 60 uM after 18 hrs by RT-PCR method relative to control; format: cell-based; in short: as §1
[15] = target: T1, Cellular tumor antigen p53 (Homo sapiens, UniProt P04637); experiment: Activation of p53 in human NUGC4 cells assessed as change in TNF mRNA level at 60 uM after 18 hrs by RT-PCR method relative to control; format: cell-based; conditions: read-out: FC
[16] = target: T1, Cellular tumor antigen p53; experiment: Activation of p53 in human NUGC4 cells assessed as change in EGFR mRNA level at 60 uM after 18 hrs by RT-PCR method relative to control; format: cell-based; conditions: read-out: FC
In short: (§3)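 p53 signaling qPCR array of 84 p53-pathway genes. Cells were treated in 6-well plates for 18 h with 0.5% DMSO in compound and control samples. Total RNA was extracted and fold-changes were obtained by the ΔΔCt method against untreated control, with β2-microglobulin (B2M) as housekeeping gene. Two independent biological replicates per cell line.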

[17] = target: T1, Cellular tumor antigen p53; experiment: Activation of p53 in human NUGC4 cells assessed as change in E2F3 mRNA level at 60 uM after 18 hrs by RT-PCR method relative to control; format: cell-based; conditions: read-out: FC; in short: as §3
[18] = target: T1, Cellular tumor antigen p53; experiment: Activation of p53 in human NUGC4 cells assessed as change in MYC mRNA level at 60 uM after 18 hrs by RT-PCR method relative to control; format: cell-based; conditions: read-out: FC; in short: as §3
[19] = target: T1, Cellular tumor antigen p53; experiment: Activation of p53 in human NUGC4 cells assessed as change in RPRM mRNA level at 60 uM after 18 hrs by RT-PCR method relative to control; format: cell-based; conditions: read-out: FC
[20] = target: T1, Cellular tumor antigen p53; experiment: Activation of p53 in human NUGC4 cells assessed as change in PCNA mRNA level at 60 uM after 18 hrs by RT-PCR method relative to control; format: cell-based; conditions: read-out: FC
[21] = target: T1, Cellular tumor antigen p53; experiment: Activation of p53 in human NUGC4 cells assessed as change in KAT2B mRNA level at 60 uM after 18 hrs by RT-PCR method relative to control; format: cell-based; conditions: read-out: FC; in short: as §3
[22] = target: T1, Cellular tumor antigen p53; experiment: Activation of p53 in human NUGC4 cells assessed as change in CRADD mRNA level at 60 uM after 18 hrs by RT-PCR method relative to control; format: cell-based; conditions: read-out: FC; in short: as §3
[23] = target: T1, Cellular tumor antigen p53; experiment: Activation of p53 in human NUGC4 cells assessed as change in TP63 mRNA level at 60 uM after 18 hrs by RT-PCR method relative to control; format: cell-based; conditions: read-out: FC
[24] = target: T1, Cellular tumor antigen p53; experiment: Activation of p53 in human NUGC4 cells assessed as change in CCNE1 mRNA level at 60 uM after 18 hrs by RT-PCR method relative to control; format: cell-based; conditions: read-out: FC; in short: as §3
[25] = target: T1, Cellular tumor antigen p53; experiment: Activation of p53 in human NUGC4 cells assessed as change in CDK1 mRNA level at 60 uM after 18 hrs by RT-PCR method relative to control; format: cell-based; conditions: read-out: FC; in short: as §3
[26] = target: T1, Cellular tumor antigen p53; experiment: Activation of p53 in human NUGC4 cells assessed as change in CDK4 mRNA level at 60 uM after 18 hrs by RT-PCR method relative to control; format: cell-based; conditions: read-out: FC; in short: as §3
[27] = target: T1, Cellular tumor antigen p53; experiment: Activation of p53 in human NUGC4 cells assessed as change in TSC1 mRNA level at 60 uM after 18 hrs by RT-PCR method relative to control; format: cell-based; conditions: read-out: FC
[28] = target: T1, Cellular tumor antigen p53; experiment: Activation of p53 in human NUGC4 cells assessed as change in XRCC5 mRNA level at 60 uM after 18 hrs by RT-PCR method relative to control; format: cell-based; conditions: read-out: FC
[29] = tested on: Huh-7; experiment: Upregulation of p21 mRNA level in p53 Y220C mutant knockout human HuH7 cells at 30 uM after 18 hrs by RT-PCR method; format: functional, cell-based

## CCNC(=O)c1c(O)c(I)c(-n2cccc2)c2sc(N(CC)CC)nc12
[1]
  fold change (FC): 2
[2]
  fold change (FC): 0.8
[3]
  fold change (FC): 0.7
[4]
  fold change (FC): 3.1
[5]
  fold change (FC): 0.9
[6]
  fold change (FC): 1.7
[7]
  fold change (FC): 1.2
[8]
  fold change (FC): 1.1
[9]
  fold change (FC): 1.2
[10]
  fold change (FC): 1.1
[11]
  fold change (FC): 6.4
[12]
  fold change (FC): 1.1
[13]
  fold change (FC): 0.9
[14]
  fold change (FC): 1
[15]
  fold induction at 60 µM: 1.1
[16]
  fold induction at 60 µM: 1
[17]
  fold induction at 60 µM: 0.7
[18]
  fold induction at 60 µM: 0.7
[19]
  fold induction at 60 µM: 7.9
[20]
  fold induction at 60 µM: 0.6
[21]
  fold induction at 60 µM: 1
[22]
  fold induction at 60 µM: 0.8
[23]
  fold induction at 60 µM: 0.5
[24]
  fold induction at 60 µM: 0.5
[25]
  fold induction at 60 µM: 0.8
[26]
  fold induction at 60 µM: 0.8
[27]
  fold induction at 60 µM: 1.1
[28]
  fold induction at 60 µM: 0.8
[29]
  Activity: inactive

Reference: ChEMBL document CHEMBL4152234, “Aminobenzothiazole derivatives stabilize the thermolabile p53 cancer mutant Y220C and show anticancer activity in p53-Y220C cell lines” (Eur J Med Chem, 2018)
